{"source": "paper PMC9283309", "about": "(Journal of medicinal chemistry, 2022)", "key": {"[1]": {"system": "murine melanoma (B16-OVA)", "details": "combination with checkpoint inhibitor anti-PD-L1, diprovocim/OVA i.m.; cited from earlier work"}, "[2]": {"system": "adaptive immune response (CD4- and CD-8 dependent responses)", "experiment": "In vivo adjuvant activity on co-administration with OVA", "parameters": "species or system C57BL/6J mice", "details": "i.m. with OVA, 10 mg/kg"}, "[3]": {"system": "OVA-specific IgG, IgG1, IgG2b", "experiment": "Antibody response assay: serum OVA-specific IgG, IgG1, IgG2b by ELISA", "assay_type": "in vivo, C57BL/6J mice", "details": "14 days after a single immunization, i.m. with OVA, 10 mg/kg", "in_short": "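Female 8-week C57BL/6J mice (ca. 20 g) injected i.m. on day 0 with 100 μg OVA (5 mg/kg) plus 200 μg (10 mg/kg) test compound in DMSO:Tween 80:saline (1:1:8); serum taken day 14. ELISA: plates coated with 5 μg/mL OVA overnight at 4 °C, blocked 1% BSA 1 h, serum (diluted in 1% BSA) 2 h, HRP anti-mouse IgG/IgG1/IgG2b 1 h RT, TMB, A450.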"}, "[4]": {"details": "co-administered i.m. with ovalbumin (OVA); cited from earlier work"}, "mTLR1/TLR2": {"target": "mTLR1/TLR2 (Mus musculus, UniProt Q9EPQ1+Q9QUN7)", "sequence (Q9EPQ1 26-795)": "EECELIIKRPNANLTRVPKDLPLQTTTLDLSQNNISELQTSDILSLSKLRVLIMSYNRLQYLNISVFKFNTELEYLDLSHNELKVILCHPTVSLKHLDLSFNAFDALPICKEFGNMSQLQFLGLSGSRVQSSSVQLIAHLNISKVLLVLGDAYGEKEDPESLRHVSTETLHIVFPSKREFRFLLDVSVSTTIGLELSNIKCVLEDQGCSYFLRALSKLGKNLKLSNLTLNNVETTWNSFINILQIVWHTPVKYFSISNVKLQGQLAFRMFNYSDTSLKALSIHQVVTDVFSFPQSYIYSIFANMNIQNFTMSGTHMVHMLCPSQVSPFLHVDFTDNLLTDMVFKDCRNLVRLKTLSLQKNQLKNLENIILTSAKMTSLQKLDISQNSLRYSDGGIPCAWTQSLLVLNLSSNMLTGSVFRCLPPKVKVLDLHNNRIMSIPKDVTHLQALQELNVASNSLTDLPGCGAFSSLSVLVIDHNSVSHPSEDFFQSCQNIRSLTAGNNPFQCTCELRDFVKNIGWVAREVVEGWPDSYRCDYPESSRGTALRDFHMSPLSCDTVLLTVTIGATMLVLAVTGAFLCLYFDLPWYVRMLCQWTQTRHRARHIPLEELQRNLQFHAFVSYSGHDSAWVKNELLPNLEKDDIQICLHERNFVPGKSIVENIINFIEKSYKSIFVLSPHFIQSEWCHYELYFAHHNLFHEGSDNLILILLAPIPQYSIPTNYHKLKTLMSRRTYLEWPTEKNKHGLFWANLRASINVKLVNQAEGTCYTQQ", "sequence (Q9QUN7 25-784)": "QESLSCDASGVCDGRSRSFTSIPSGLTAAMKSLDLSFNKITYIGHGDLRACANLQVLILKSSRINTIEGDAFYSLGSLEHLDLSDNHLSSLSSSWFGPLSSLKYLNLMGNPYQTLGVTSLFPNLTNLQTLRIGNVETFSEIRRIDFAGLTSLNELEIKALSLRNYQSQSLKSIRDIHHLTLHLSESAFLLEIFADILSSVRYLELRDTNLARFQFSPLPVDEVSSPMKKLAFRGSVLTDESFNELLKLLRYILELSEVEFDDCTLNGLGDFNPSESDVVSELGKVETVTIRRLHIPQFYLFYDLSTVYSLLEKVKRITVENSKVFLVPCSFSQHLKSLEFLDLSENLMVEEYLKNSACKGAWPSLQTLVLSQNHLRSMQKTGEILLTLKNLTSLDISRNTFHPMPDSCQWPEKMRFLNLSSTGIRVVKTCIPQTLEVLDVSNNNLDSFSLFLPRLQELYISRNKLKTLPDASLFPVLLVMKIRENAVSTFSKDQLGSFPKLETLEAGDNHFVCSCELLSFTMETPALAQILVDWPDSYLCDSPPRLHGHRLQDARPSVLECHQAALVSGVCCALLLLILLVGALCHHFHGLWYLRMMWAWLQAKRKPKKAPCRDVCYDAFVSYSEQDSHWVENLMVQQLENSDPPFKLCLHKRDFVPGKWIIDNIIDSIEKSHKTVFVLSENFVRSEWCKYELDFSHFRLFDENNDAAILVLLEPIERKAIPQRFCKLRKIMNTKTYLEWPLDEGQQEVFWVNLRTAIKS", "assay_type": "cell-based, mouse (C57BL/6J)", "details": "mouse macrophages; for murine efficacy/activity in words: compared with diprovocim-1"}, "hTLR1/TLR2": {"target": "hTLR1/TLR2 (Homo sapiens, UniProt O60603+Q15399)", "sequence (Q15399 25-786)": "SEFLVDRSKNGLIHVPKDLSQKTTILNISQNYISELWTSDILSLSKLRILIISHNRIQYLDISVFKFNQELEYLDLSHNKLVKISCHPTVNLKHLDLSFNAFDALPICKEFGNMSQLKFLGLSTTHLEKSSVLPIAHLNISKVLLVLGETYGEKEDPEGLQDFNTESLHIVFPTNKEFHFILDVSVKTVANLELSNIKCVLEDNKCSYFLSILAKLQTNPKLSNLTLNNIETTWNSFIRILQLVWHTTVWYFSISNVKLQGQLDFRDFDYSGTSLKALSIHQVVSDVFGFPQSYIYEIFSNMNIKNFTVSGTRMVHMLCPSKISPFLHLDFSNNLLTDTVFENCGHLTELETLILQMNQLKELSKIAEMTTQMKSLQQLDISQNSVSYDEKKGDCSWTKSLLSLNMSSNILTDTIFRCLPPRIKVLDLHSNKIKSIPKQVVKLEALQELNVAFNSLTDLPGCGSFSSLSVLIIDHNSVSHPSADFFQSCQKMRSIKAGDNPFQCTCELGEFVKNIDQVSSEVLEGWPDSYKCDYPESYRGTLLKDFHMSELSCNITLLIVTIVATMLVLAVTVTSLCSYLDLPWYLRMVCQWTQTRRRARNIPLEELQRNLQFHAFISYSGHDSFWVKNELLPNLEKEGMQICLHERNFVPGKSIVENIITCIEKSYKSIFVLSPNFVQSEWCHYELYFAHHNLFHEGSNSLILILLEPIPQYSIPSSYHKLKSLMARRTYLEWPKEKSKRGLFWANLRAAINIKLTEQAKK", "sequence (O60603 21-784)": "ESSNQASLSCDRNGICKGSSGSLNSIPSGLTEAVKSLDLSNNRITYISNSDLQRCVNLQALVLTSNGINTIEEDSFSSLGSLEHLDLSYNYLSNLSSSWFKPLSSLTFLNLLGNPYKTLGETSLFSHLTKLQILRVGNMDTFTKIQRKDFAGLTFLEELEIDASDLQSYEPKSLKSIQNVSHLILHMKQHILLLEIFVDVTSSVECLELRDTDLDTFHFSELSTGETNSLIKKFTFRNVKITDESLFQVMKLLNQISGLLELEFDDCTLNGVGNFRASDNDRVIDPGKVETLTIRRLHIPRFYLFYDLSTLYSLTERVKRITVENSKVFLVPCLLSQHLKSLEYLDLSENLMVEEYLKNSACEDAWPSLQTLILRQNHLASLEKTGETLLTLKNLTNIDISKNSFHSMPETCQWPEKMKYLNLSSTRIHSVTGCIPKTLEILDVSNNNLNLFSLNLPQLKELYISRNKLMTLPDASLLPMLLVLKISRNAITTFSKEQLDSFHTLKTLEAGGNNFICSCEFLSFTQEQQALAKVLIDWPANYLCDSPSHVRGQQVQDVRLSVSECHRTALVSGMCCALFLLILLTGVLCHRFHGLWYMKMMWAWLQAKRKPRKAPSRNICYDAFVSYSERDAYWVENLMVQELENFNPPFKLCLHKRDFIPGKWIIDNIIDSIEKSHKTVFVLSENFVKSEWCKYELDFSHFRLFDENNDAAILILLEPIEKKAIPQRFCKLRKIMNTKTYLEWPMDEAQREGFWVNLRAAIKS", "experiment": "Stimulated release of TNF-α from differentiated THP-1 cells", "assay_type": "cell-based", "details": "text comment on Figure 3 data, compared with diprovocim-1"}, "TLR4": {"system": "TLR4", "assay_type": "cell-based, mouse", "details": "500 nM, diprovocim-X versus diprovocim-1"}, "TLR2": {"target": "TLR2 (Homo sapiens, UniProt O60603+Q15399)", "sequence (O60603 21-784)": "as above", "sequence (Q15399 25-786)": "as the sequence (Q15399 25-786) above", "assay_type": "cell-based", "details": "5 nM; anti-TLR2 20 μg/mL, 1 h pretreatment", "in_short": "(§1)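 THP-1 cells PMA-differentiated (100 nM, 24 h) then rested 24 h in fresh RPMI/10% FBS. Cells pretreated 1 h with neutralizing anti-TLR1, anti-TLR2 or anti-TLR6 (20 μg/mL) before stimulation with 5 nM test compound; no-antibody wells as control. TNF-α release was the read-out.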"}, "TLR1": {"target": "TLR1 (Homo sapiens, UniProt O60603+Q15399)", "sequence (Q15399 25-786)": "as above", "sequence (O60603 21-784)": "as the sequence (O60603 21-784) above", "assay_type": "cell-based", "details": "5 nM; anti-TLR1 20 μg/mL, 1 h pretreatment", "in_short": "as §1"}}, "data": [{"compound": "O=C(N[C@H]1C[C@@H]1c1ccccc1)[C@@H]1CN(C(=O)c2ccc(C(=O)N3C[C@@H](C(=O)N[C@H]4C[C@@H]4c4ccccc4)[C@H](C(=O)N[C@H]4C[C@@H]4c4ccccc4)C3)cc2)C[C@H]1C(=O)N[C@H]1C[C@@H]1c1ccccc1", "note": "[compound 1]", "values": [{"measurement": "tumor response, B16-OVA", "setting": "[1]", "value": "eradicated tumors"}, {"measurement": "adjuvant activity in mice", "setting": "[2]", "value": "comparable adjuvant activity"}, {"measurement": "OVA-specific circulating antibodies (IgG, IgG1, IgG2b)", "setting": "[3]", "value": "strong responses"}, {"measurement": "adjuvant activity in mice", "setting": "[4]", "value": "effective adjuvant"}]}, {"compound": "CC(C)(C)OC(=O)NCCCCCCCCCCCCNC(=O)[C@@H]1CN(C(=O)c2ccc(C(=O)N3C[C@@H](C(=O)N[C@H]4C[C@@H]4c4ccccc4)[C@H](C(=O)N[C@H]4C[C@@H]4c4ccccc4)C3)cc2)C[C@H]1C(=O)N[C@H]1C[C@@H]1c1ccccc1", "note": "[compound 17, tert-Butyl (12-((3S,4S)-1-(4-((3S,4S)-3,4-bis(((1S,2R)-2-phenylcyclopropyl)carbamoyl)-pyrrolidine-1-carbonyl)benzoyl)-4-(((1S,2R)-2-phenylcyclopropyl)carbamoyl)pyrrolidine-3-carboxamido)dodecyl)carbamate]", "values": [{"measurement": "murine efficacy/activity in words", "setting": "mTLR1/TLR2", "value": "did not display this increased or improved murine activity"}]}, {"compound": "C#CCCCCCCCCCCCCNC(=O)[C@@H]1CN(C(=O)c2ccc(C(=O)N3C[C@@H](C(=O)N[C@H]4C[C@@H]4c4ccccc4)[C@H](C(=O)N[C@H]4C[C@@H]4c4ccccc4)C3)cc2)C[C@H]1C(=O)N[C@H]1C[C@@H]1c1ccccc1", "note": "[compound 19, (3S,4S)-1-(4-((3S,4S)-3,4-Bis(((1S,2R)-2-phenylcyclopropyl)carbamoyl)pyrrolidine-1-carbonyl)-benzoyl)-N^3-((1S,2R)-2-phenylcyclopropyl)-N^4-(tetradec-13-yn-1-yl)pyrrolidine-3,4-dicarboxamide]", "values": [{"measurement": "response efficacy in words", "setting": "hTLR1/TLR2", "value": "small improvement in the response efficacy"}]}, {"compound": "O=C(NCCCCCCCCc1ccc(O)cc1)[C@@H]1CN(C(=O)c2ccc(C(=O)N3C[C@@H](C(=O)N[C@H]4C[C@@H]4c4ccccc4)[C@H](C(=O)N[C@H]4C[C@@H]4c4ccccc4)C3)cc2)C[C@H]1C(=O)N[C@H]1C[C@@H]1c1ccccc1", "note": "[compound 26, (3S,4S)-1-(4-((3S,4S)-3,4-Bis(((1S,2R)-2-phenylcyclopropyl)carbamoyl)pyrrolidine-1-carbonyl)-benzoyl)-N^3-(8-(4-hydroxyphenyl)octyl)-N^4-((1S,2R)-2-phenylcyclopropyl)pyrrolidine-3,4-dicarboxamide]", "values": [{"measurement": "murine efficacy/activity in words", "setting": "mTLR1/TLR2", "value": "substantial increase in efficacy"}]}, {"compound": "Nc1ccc(CCCCCCCCNC(=O)[C@@H]2CN(C(=O)c3ccc(C(=O)N4C[C@@H](C(=O)N[C@H]5C[C@@H]5c5ccccc5)[C@H](C(=O)N[C@H]5C[C@@H]5c5ccccc5)C4)cc3)C[C@H]2C(=O)N[C@H]2C[C@@H]2c2ccccc2)cc1", "note": "[compound 27, (3S,4S)-N^3-(8-(4-Aminophenyl)octyl)-1-(4-((3S,4S)-3,4-bis(((1S,2R)-2-phenylcyclopropyl)-carbamoyl)pyrrolidine-1-carbonyl)benzoyl)-N^4-((1S,2R)-2-phenylcyclopropyl)pyrrolidine-3,4-dicarboxamide]", "values": [{"measurement": "murine efficacy/activity in words", "setting": "mTLR1/TLR2", "value": "substantial increase in efficacy"}]}, {"compound": "CC(C)(C)OC(=O)NCC(=O)OCCCCCCCCCCCCNC(=O)[C@@H]1CN(C(=O)c2ccc(C(=O)N3C[C@@H](C(=O)N[C@H]4C[C@@H]4c4ccccc4)[C@H](C(=O)N[C@H]4C[C@@H]4c4ccccc4)C3)cc2)C[C@H]1C(=O)N[C@H]1C[C@@H]1c1ccccc1", "note": "[compound 35, 12-((3S,4S)-1-(4-((3S,4S)-3,4-Bis(((1S,2R)-2-phenylcyclopropyl)carbamoyl)-pyrrolidine-1-carbonyl)benzoyl)-4-(((1S,2R)-2-phenylcyclopropyl)carbamoyl)-pyrrolidine-3-carboxamido)dodecyl-2-((tert-butoxycarbonyl)amino)acetate]", "values": [{"measurement": "fold more active than diprovocim-1", "setting": "mTLR1/TLR2; EC50 compared with diprovocim-1", "value": 2, "unit": "fold"}, {"measurement": "efficacy as a TNF inducer in mouse macrophage cultures", "setting": "TLR4", "value": "greater efficacy"}, {"measurement": "dependence of TNF-α release on TLR2", "setting": "TLR2", "value": "dependent"}, {"measurement": "adjuvant activity in mice", "setting": "[2]", "value": "matching or surpassing the in vivo activity of diprovocim-1"}, {"measurement": "OVA-specific circulating antibodies (IgG, IgG1, IgG2b)", "setting": "[3]", "value": "strong responses"}, {"measurement": "dependence of TNF-α release on TLR1", "setting": "TLR1", "value": "dependent"}]}, {"compound": "CC(C)(C)OC(=O)NCCOCCOCCOCCOCCC(=O)OCCCCCCCCCCCCNC(=O)[C@@H]1CN(C(=O)c2ccc(C(=O)N3C[C@@H](C(=O)N[C@H]4C[C@@H]4c4ccccc4)[C@H](C(=O)N[C@H]4C[C@@H]4c4ccccc4)C3)cc2)C[C@H]1C(=O)N[C@H]1C[C@@H]1c1ccccc1", "note": "[compound 55, 12-((3S,4S)-1-(4-((3S,4S)-3,4-Bis(((1S,2R)-2-phenylcyclopropyl)carbamoyl)pyrrolidine-1-carbonyl)benzoyl)-4-(((1S,2R)-2-phenylcyclopropyl)carbamoyl)pyrrolidine-3-carboxamido)-dodecyl 2,2-dimethyl-4-oxo-3,8,11,14,17-pentaoxa-5-azaicosan-20-oate]", "values": [{"measurement": "murine efficacy/activity in words", "setting": "mTLR1/TLR2", "value": "modest increase in the efficacy"}]}]}
